Assay results from ChEMBL document CHEMBL4354800, “Amphiphilic nebramine-based hybrids Rescue legacy antibiotics from intrinsic resistance in multidrug-resistant Gram-negative bacilli” (Eur J Med Chem, 2019).

How the values were obtained:
Type in all cases: functional
Pseudomonas aeruginosa [1] = test: Potentiation of moxifloxacin-induced antibacterial activity against MDR/XDR Pseudomonas aeruginosa isolate PA259-96918 harboring GyrA T83I mutant assessed as fold reduction in moxifloxacin MIC at 9 uM incubated for 18 hrs by broth microdilution method
How it was run: (§1)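 CLSI broth microdilution. Overnight cultures were set to 0.5 McFarland in saline, diluted 1:50 in Mueller-Hinton broth to a final 5 × 10^5 CFU/mL, and incubated 18 h at 37 °C against 2-fold antibiotic dilutions. A fixed adjuvant level was present throughout. MIC = lowest concentration with no visible turbidity, confirmed at 590 nm. Potentiation = fold drop in antibiotic MIC versus antibiotic alone.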

Pseudomonas aeruginosa [2] = test: Potentiation of moxifloxacin-induced antibacterial activity against MDR/XDR Pseudomonas aeruginosa isolate 101243 devoid of GyrA T83I mutant assessed as fold reduction in moxifloxacin MIC at 9 uM incubated for 18 hrs by broth microdilution method; how it was run: as §1
Pseudomonas aeruginosa [3] = test: Potentiation of ciprofloxacin-induced antibacterial activity against MDR/XDR Pseudomonas aeruginosa isolate 101243 devoid of GyrA T83I mutant assessed as fold reduction in ciprofloxacin MIC at 9 uM incubated for 18 hrs by broth microdilution method
Pseudomonas aeruginosa [4] = test: Potentiation of minocycline-induced antibacterial activity against MDR/XDR Pseudomonas aeruginosa isolate PA260-97103 harboring GyrA T83I mutant assessed as fold reduction in minocycline MIC at 9 uM incubated for 18 hrs by broth microdilution method
Pseudomonas aeruginosa [5] = test: Potentiation of rifampicin-induced antibacterial activity against wild type Pseudomonas aeruginosa PAO1 assessed as fold reduction in rifampicin MIC at 9 uM incubated for 18 hrs by broth microdilution method; how it was run: as §1
Klebsiella pneumoniae = test: Synergistic antibacterial activity against Klebsiella pneumoniae 113250 assessed as fractional inhibitory concentration index in presence of rifampicin incubated for 18 hrs by broth dilution method
How it was run: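 Checkerboard titration of the adjuvant against the antibiotic, run under the CLSI microdilution conditions (MHB, 5 × 10^5 CFU/mL, 18 h, 37 °C). Each agent's FIC is its MIC in combination divided by its MIC alone; FICI is the sum of the two FICs. FICI ≤0.5 was read as synergy, >0.5–4.0 as no interaction, and >4.0 as antagonism.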

Escherichia coli = test: Potentiation of rifampicin-induced antibacterial activity against Escherichia coli ATCC 25922 assessed as fold reduction in rifampicin MIC at 2.0 uM incubated for 18 hrs by broth dilution method
How it was run: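 Antibiotic MIC determined by CLSI broth microdilution (MHB, 5 × 10^5 CFU/mL, 18 h, 37 °C), once alone and once with a fixed concentration of the adjuvant. Potentiation is the ratio of the antibiotic MIC alone to its MIC in the presence of the adjuvant.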

Pseudomonas aeruginosa [6] = test: Antimicrobial activity against XDR Pseudomonas aeruginosa isolate PA264 infected in Galleria mellonella larvae assessed as survival rate at 75 mg/kg co-administered with 75 mg/kg rifampicin at 2 hrs post-inoculation measured after 18 hrs relative to control
How it was run: (§2)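 G. mellonella larvae were injected with ~5 CFU of P. aeruginosa PA264 (10 µL of 5 × 10^2 CFU/mL in PBS) and held 2 h at 37 °C. A single 10 µL injection followed: monotherapy or rifampicin + compound (25+25, 50+50 or 75+75 mg/kg), with PBS as control. Larvae kept at 37 °C were scored every 6 h to 24 h; dead = no response to touch. n = 30 (two runs of 15); Kaplan-Meier.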

Pseudomonas aeruginosa [7] = test: Antimicrobial activity against XDR Pseudomonas aeruginosa isolate PA264 infected in Galleria mellonella larvae assessed as survival rate at 50 mg/kg co-administered with 50 mg/kg rifampicin at 2 hrs post-inoculation measured after 18 hrs relative to control; how it was run: as §2
Pseudomonas aeruginosa [8] = test: Potentiation of rifampicin-induced antibacterial activity against wild type Pseudomonas aeruginosa PAO1 assessed as fold reduction in rifampicin MIC at 4.1 uM incubated for 18 hrs by broth microdilution method; how it was run: as §1
Pseudomonas aeruginosa [9] = test: Synergistic antibacterial activity against MDR/XDR Pseudomonas aeruginosa isolate PA264-104354 harboring GyrA T83I mutant assessed as fractional inhibitory concentration index in presence of moxifloxacin incubated for 18 hrs by broth microdilution method
How it was run: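 Checkerboard synergy assay. Antibiotic and adjuvant in twofold dilutions in Mueller-Hinton broth. Inoculum 5 × 10^5 CFU/mL from a 0.5 McFarland suspension, 18 h at 37 °C, MIC read by turbidity and confirmed at 590 nm. FIC = MIC in combination / MIC alone for each agent, FICI = sum. Interpreted as ≤0.5 synergy, 0.5–4 no interaction, >4 antagonism.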

Pseudomonas aeruginosa [10] = test: Potentiation of ciprofloxacin-induced antibacterial activity against MDR/XDR Pseudomonas aeruginosa isolate PA262-101856 harboring GyrA T83I mutant assessed as fold reduction in ciprofloxacin MIC at 7.5 uM incubated for 18 hrs by broth microdilution method
Pseudomonas aeruginosa [11] = test: Potentiation of minocycline-induced antibacterial activity against MDR/XDR Pseudomonas aeruginosa isolate PA260-97103 harboring GyrA T83I mutant assessed as fold reduction in minocycline MIC at 7.5 uM incubated for 18 hrs by broth microdilution method
Pseudomonas aeruginosa [12] = test: Potentiation of rifampicin-induced antibacterial activity against MDR/XDR Pseudomonas aeruginosa isolate PA262-101856 harboring GyrA T83I mutant assessed as fold reduction in rifampicin MIC at 7.5 uM incubated for 18 hrs by broth microdilution method; how it was run: as §1
Pseudomonas aeruginosa [13] = test: Potentiation of rifampicin-induced antibacterial activity against MDR/XDR Pseudomonas aeruginosa isolate 100036 harboring GyrA T83I mutant assessed as fold reduction in rifampicin MIC at 7.5 uM incubated for 18 hrs by broth microdilution method; how it was run: as §1
Pseudomonas aeruginosa [14] = test: Potentiation of rifampicin-induced antibacterial activity against MDR/XDR Pseudomonas aeruginosa isolate 101885 harboring GyrA T83I mutant assessed as fold reduction in rifampicin MIC at 7.5 uM incubated for 18 hrs by broth microdilution method; how it was run: as §1
Pseudomonas aeruginosa [15] = test: Potentiation of rifampicin-induced antibacterial activity against MDR/XDR Pseudomonas aeruginosa isolate 91433 devoid of GyrA T83I mutant assessed as fold reduction in rifampicin MIC at 7.5 uM incubated for 18 hrs by broth microdilution method; how it was run: as §1
Acinetobacter baumannii = test: Antimicrobial activity against multidrug-resistant Acinetobacter baumannii 110193 incubated for 18 hrs by broth dilution method; settings: Acinetobacter baumannii, 110193, 18 h
How it was run: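 Broth microdilution per CLSI: overnight cultures set to 0.5 McFarland in saline, diluted 1:50 in Mueller-Hinton broth to a final 5 × 10^5 CFU/mL, added to 2-fold serial dilutions, incubated 18 h at 37 °C; MIC is the lowest concentration without visible turbidity, confirmed at 590 nm.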

Pseudomonas aeruginosa [16] = test: Potentiation of minocycline-induced antimicrobial activity against MDR/XDR Pseudomonas aeruginosa isolate 101243 devoid of GyrA Thr83Ile mutant assessed as minocycline MIC80 incubated for 18 hrs by broth microdilution method (reference value: 32 microg/ml); settings: isolate 101243, 18 h

Cl.Cl.Cl.Cl.Cl.Cl.NC[C@H]1O[C@H](O[C@H]2[C@H](OCCCCCCCCCCN3CCN(Cc4cccc5ccccc45)CC3)[C@@H](O)[C@H](N)C[C@@H]2N)[C@H](N)C[C@@H]1O
fold change (FC) (Pseudomonas aeruginosa [1]): 64
fold change (FC) (Pseudomonas aeruginosa [2]): 8
fold change (FC) (Pseudomonas aeruginosa [3]): 4
fold change (FC) (Pseudomonas aeruginosa [4]): 64
fold change (FC) (Pseudomonas aeruginosa [5]): 256

Cl.Cl.Cl.Cl.Cl.NC[C@H]1O[C@H](O[C@H]2[C@H](OCCCCCCCCCCCCN3CCN(c4cc5c(cc4F)c(=O)c(C(=O)O)cn5C4CC4)CC3)[C@@H](O)[C@H](N)C[C@@H]2N)[C@H](N)C[C@@H]1O
fractional inhibitory concentration index (FICI) (Klebsiella pneumoniae): 0.039
fold change (FC) (Escherichia coli): 128
survival at 75 mg/kg (Pseudomonas aeruginosa [6]): 87%
survival at 50 mg/kg (Pseudomonas aeruginosa [7]): 60%
fold change (FC) (Pseudomonas aeruginosa [8]): >=256

COc1c(N2C[C@@H]3CCCN(CCCCCCCCCCCCO[C@@H]4[C@@H](O)[C@H](N)C[C@H](N)[C@H]4O[C@H]4O[C@H](CN)[C@@H](O)C[C@H]4N)[C@@H]3C2)c(F)cc2c(=O)c(C(=O)O)cn(C3CC3)c12.Cl.Cl.Cl.Cl.Cl
fractional inhibitory concentration index (FICI) (Pseudomonas aeruginosa [9]): 0.09
fold change (FC) (Pseudomonas aeruginosa [10]): 4
fold change (FC) (Pseudomonas aeruginosa [11]): 32
fold change (FC) (Pseudomonas aeruginosa [12]): 512
fold change (FC) (Pseudomonas aeruginosa [13]): 256
fold change (FC) (Pseudomonas aeruginosa [14]): 128
fold change (FC) (Pseudomonas aeruginosa [15]): 128
MIC (Acinetobacter baumannii): > 256 µg/mL
MIC80 (Pseudomonas aeruginosa [16]): 1 µg/mL
